The list is not random: actives were taken first. Their share in the collection is about 2.3%.
PAFAH1B3 inh = PAFAH1B3 (human) inhibition; inhibition, % at 3.39 µM; recombinant PAFAH1B3, FP-rhodamine probe, fluorescence polarization; 340,000 compounds, 0.28% hits; Q15102;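 active = inhibition above the screen-wide average of all tested compounds plus 3 SD, cut at about 25% in these data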
PAFAH2 inh = PAFAH2 (human) inhibition; recombinant PAFAH2, FP-rhodamine activity probe, fluorescence polarization; inhibition, % at 3.39 µM; 340,000 compounds, 0.99% hits;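 active = inhibition above the mean over all tested compounds plus 3 SD, cut at about 30% in these data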;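 note: inhibitors block probe labeling of enzyme so polarization drops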
PAFAH1B2 FP inh = inhibitors of human PAFAH1B2 | 340,000 compounds, 1.2% hits | recombinant PAFAH1B2, FP-rhodamine activity probe, fluorescence polarization | inhibition, % at 3.39 µM | P68402;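 active = inhibition above the mean of all tested compounds plus 3 SD, cut at about 24% in these data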
Target sequence (P68402 whole entry, looked up): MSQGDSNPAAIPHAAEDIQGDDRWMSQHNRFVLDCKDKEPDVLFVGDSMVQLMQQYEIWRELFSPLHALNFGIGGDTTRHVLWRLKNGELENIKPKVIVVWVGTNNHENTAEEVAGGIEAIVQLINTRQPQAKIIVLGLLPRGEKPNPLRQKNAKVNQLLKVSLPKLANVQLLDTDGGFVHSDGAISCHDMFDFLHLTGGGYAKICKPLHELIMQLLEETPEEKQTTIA
TDP2 absorb = TDP2 (human) inhibition, absorbance primary screen. inhibition, % at 12.8 µM. recombinant TDP2, T5PNP hydrolysis, p-nitrophenol absorbance 415 nm. O95551. 370,000 compounds, 0.34% hits;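 active = inhibition above the mean of all tested compounds plus 3 SD, set per campaign, cut at about 25% in these data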
Target sequence (O95551 whole entry, looked up): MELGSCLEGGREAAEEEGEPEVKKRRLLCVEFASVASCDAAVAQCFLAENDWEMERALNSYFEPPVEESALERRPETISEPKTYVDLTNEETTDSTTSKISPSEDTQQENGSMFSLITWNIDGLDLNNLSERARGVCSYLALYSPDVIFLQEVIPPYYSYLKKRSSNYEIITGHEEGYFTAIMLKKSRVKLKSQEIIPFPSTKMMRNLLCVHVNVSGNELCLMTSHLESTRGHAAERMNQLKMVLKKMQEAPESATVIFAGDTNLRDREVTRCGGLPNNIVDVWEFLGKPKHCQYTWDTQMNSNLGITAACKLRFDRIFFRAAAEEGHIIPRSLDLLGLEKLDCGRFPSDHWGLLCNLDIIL
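Incubation: 2 h at 37 °C; Test system: recombinant human TDP2; Quantity: enzyme 120 nM; Read-out basis: percent inhibition; Medium: 50 mM Tris-HCl pH 7.5 with Mg2+, KCl, DTT, BSA; Repeats: single replicate; Compound: 12.8 µM single point, 1% DMSO; Signal: epi absorbance; Reagent: 5 mM T5PNP chromogenic substrate; Benchmarks: no-enzyme high, DMSO-plus-enzyme low.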
Apaf-1 inh = inhibitors of human Apaf-1 apoptosome; O14727; AID 489030; 330,000 compounds, 0.71% hits; reconstituted apoptosome caspase-3 activity, DEVD-Rh110 fluorescence; inhibition, % at 20 µM; active = inhibition of at least 40% at 20 µM
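System: reconstituted apoptosome with Apaf-1, cytochrome c, caspase-9, procaspase-3, dATP; Signal: Rh110 fluorescence intensity; Schedule: 30 min compound preincubation, 50 min activation, room temperature; Reagent: cytochrome c trigger plus (Z-DEVD)2-Rh110 caspase-3 substrate.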
PAFAH2 confirm = confirmation of human PAFAH2 inhibitors. shares compounds with PAFAH2 inh. AID 493030. 2,300 compounds, 65% hits. inhibition, % at 3.39 µM. recombinant PAFAH2, FP-rhodamine activity probe, fluorescence polarization;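 active = mean inhibition over three repeats above a set limit taken from the earlier primary screen, cut at about 30% in these data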;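 note: inhibitor blocks binding of rhodamine activity probe so polarization falls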
Numbers stand for hits; n = inactive; x = no result given.

SMILES	PAFAH1B3 inh	PAFAH2 inh	PAFAH1B2 FP inh	TDP2 absorb	Apaf-1 inh	PAFAH2 confirm
CCN1CC(O)=C(c2nc3ccccc3s2)C1=N	n	52	n	n	n	n
COc1cccc(/C=C/C(=O)OCC(=O)Nc2ccc(Cl)c(S(=O)(=O)N(C)C)c2)c1OC	n	81.8	n	n	n	73.0
CCN(CC)CCCNC(=O)CSc1nnc(-c2ccncc2)n1-c1ccc(OC)cc1	x	x	x	n	x	x
Cc1ccsc1C(=O)OCC(=O)N(C)C1CCCCC1	n	36	n	n	n	n
O=C(COC(=O)/C=C/c1ccco1)Nc1ncc(Cl)cc1Cl	n	47.1	n	n	n	n
CC(=O)N1CCc2cc(S(=O)(=O)NC3CCN(C(=O)OCc4ccccc4)CC3)ccc21	x	x	x	n	x	x
CC(C)=C(C#N)c1nc2ccccc2s1	n	n	n	n	n	x
CC(C)=CC(=O)OCC(=O)Nc1cc([N+](=O)[O-])ccc1F	n	62	n	n	n	68
Cc1ccc(S(=O)(=O)N(C)C)cc1NC(=O)CN1C(=O)NC2(CCCCCC2)C1=O	n	n	n	n	n	x
CCOc1cc(C(=O)N2CCC(CC3CC(c4ccccc4)=NO3)(C(=O)NCc3ccc(OC)cc3)CC2)cc(OCC)c1OCC (stereo unspecified)	n	30	n	n	n	n
O=C(OCC#CCSc1nnc(-c2cccc3ccccc23)o1)c1ccsc1	x	x	x	n	x	x
Cc1ccc(S(=O)(=O)N2CCCCC2)cc1NC(=O)COC(=O)c1ccccc1F	n	52	n	n	n	53
Cc1ccc([N+](=O)[O-])c(NC(=O)COC(=O)C2CC3CCCC(C2)C3=O)c1C (stereo unspecified)	n	34	n	n	n	32
CCOc1ccc(C(=O)OCC(=O)Nc2ccc(SC(F)F)cc2)cc1OCC	n	80	n	n	n	77
Cc1ccc(NC(=S)NNC(=O)CSc2nnc(SCc3cccc4ccccc34)s2)cc1	x	x	x	n	x	x
COc1cccc(C(=O)OCC(=O)NCCC2=CCCCC2)c1	n	38	n	n	n	n
CCOC(=O)N1CCN(C(=O)C[C@@H]2C(=O)N3CCCC4=C3[C@@]2(C(=O)OCC)CCC4)CC1	x	x	x	n	x	x
CCC[C@H]1[C@@H](NCc2cccs2)CC[C@@]23CCCN2C(=O)CCC[C@@H]13	x	x	x	n	x	x
COC(=O)c1ccc(C(c2c(C)n(C)n(-c3ccccc3)c2=O)c2c(C)n(C)n(-c3ccccc3)c2=O)cc1	n	n	n	n	n	x
CCCCCN1CCCCC(NC(=O)c2ccccc2OC)C1=O (stereo unspecified)	x	x	x	n	x	x
CCCCCCCCCCC[C@@H](C[C@@H]1OC(=O)[C@H]1CCCCCC)OC(=O)[C@H](CC(C)C)NC=O	n	80	n	n	n	79
Cc1ccc(N2C(=O)C(F)(F)C2c2ccccc2)cc1 (stereo unspecified)	n	n	n	n	n	x
COc1cc(/C=C/C(=O)OCC(=O)Nc2ccc3c(c2)OCCO3)ccc1OCC#N	n	42	n	n	n	51
O=C(OCCN=C1NS(=O)(=O)c2ccccc21)c1cccs1	n	38	n	n	n	n
O=C(O/N=C/c1ccc2c(c1)OCO2)c1ccc([N+](=O)[O-])cc1	n	n	n	n	n	x
SMILES	PAFAH1B3 inh	PAFAH2 inh	PAFAH1B2 FP inh	TDP2 absorb	Apaf-1 inh	PAFAH2 confirm
O=C(NCCc1ccccc1)OCc1cn(Cc2ccc(Cl)cc2)nn1	x	x	x	n	x	x
CC(=O)Nc1cccc(C(=O)OCC(=O)NC(C)c2ccc(F)cc2)c1 (stereo unspecified)	n	46	n	n	n	36
C[C@H]1CN(S(=O)(=O)C(C)(C)C)[C@@H](CCO)/C1=C\CCO	x	x	x	n	x	x
Cc1nc(NNC(=O)c2ccc([N+](=O)[O-])cc2)cc(-c2ccccc2)n1	n	n	n	n	n	x
O=C(OCCCN=C1NS(=O)(=O)c2ccccc21)c1cccs1	n	n	n	n	n	x
NC(=S)Nc1ccc2cn[nH]c2c1	n	n	n	n	n	x
CC(C)(C)c1ccc(C(=O)NNc2cc(N3CCOCC3)nc(N3CCOCC3)n2)cc1	n	n	n	n	n	x
CCOc1ccc(Br)cc1S(=O)(=O)Nc1ccc(C(=O)OCC(=O)Nc2ccc(C#N)cc2)cc1	n	36	n	n	n	30
COC(=O)c1cc2c(c3c4cc(OC)ccc4n(S(=O)(=O)c4ccc(OC)cc4)c13)C(=O)N(Cc1ccco1)C2	x	x	x	n	x	x
O=C(CCc1[nH]c2ccccc2c1Sc1ccccc1)NCCO	n	37.0	n	n	n	n
O=C(OCC(=O)N1CCc2ccccc21)C1=COCCO1	n	30	n	n	n	n
CNC(=O)COC(=O)c1cc(SC)ccc1Cl	n	n	n	n	n	x
C#CCCCN([C@H](C(=O)OC)C(C)C)S(=O)(=O)c1ccccc1Br	x	x	x	n	x	x
CCCN1C(=O)c2n[nH]c(C)c2C1c1ccc2c(c1)OCO2 (stereo unspecified)	x	x	x	n	x	x
COc1cc(C(=O)OCC(=O)NCCC2=CCCCC2)ccc1OCC(C)C	n	41	n	n	n	43
CCCC(C)NC(=O)COC(=O)c1cccc(NS(C)(=O)=O)c1 (stereo unspecified)	n	37	n	n	n	n
C=CCN1[C@@H](CC(C)C)COc2cc(F)ccc2S1(=O)=O	x	x	x	n	x	x
S=C(Nc1ccc(I)cc1)OC1CCC12CCC(c1ccccc1)CC2 (stereo unspecified)	x	x	x	n	x	x
Cc1ccc(NC(=O)COC(=O)c2ccccc2Cl)cc1S(=O)(=O)N(C)C	n	58	n	n	n	39
COc1ccc(/C=C/C(=O)OCC(=O)NC2CCCC2)c(OC)c1	n	86	n	n	n	85
Cc1nc(NC(=O)COC(=O)/C=C/c2ccco2)c(Cl)cc1Cl	n	35.0	n	n	n	n
COC(=O)[C@]12C[C@H](CC(=O)N3CCSCC3)C(=O)N(CCC3=CCCCC3)C1=C[C@H](C(C)(C)C)O[C@@H]2C	x	x	x	n	x	x
COc1ccc(C/C(N)=N/OC(=O)c2ccc(Cl)cc2)cc1	n	50.8	n	n	n	39.0
N/C(Cc1ccc(Cl)cc1)=N\OC(=O)c1ccc2ccccc2c1	n	35.9	n	n	n	30.3
COc1ccc(-n2nc(N)c3c(=O)oc(N(C)C)nc32)cc1	n	54	n	n	n	45
Oc1ccc2c(c1)OCC1(O)Cc3cc(O)c(O)cc3C21 (stereo unspecified)	n	34.2	n	n	x	n
O=S1(=O)c2ccccc2-c2c(nnn2CC2CCCCC2)CN1C1CC1	x	x	x	n	x	x

Screening data deposited in PubChem BioAssay by several laboratories.
